Active and inactive are the calls of the source. The rule behind the calls is not given here.
How the values were obtained:
[1] = target: T1, Transient receptor potential cation channel subfamily V member 1 (Homo sapiens, UniProt Q8NER1); experiment: Antagonist activity at human TRPV1 receptor assessed as inhibition of capsaicin-induced calcium flux by FLIPR; assay type: functional
Procedure, shortened: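 Capsaicin-evoked Ca2+ flux in cells expressing TRPV1, read on a FLIPR with a Ca2+-sensitive fluorescent dye. Antagonism was taken as inhibition of the capsaicin response.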

[2] = Metabolic stability in human liver microsomes assessed as half life; assay type: ADME, Microsome
[3] = Metabolic stability in rat liver microsomes assessed as half life; assay type: ADME, Microsome
[4] = target: T1, Transient receptor potential cation channel subfamily V member 1; experiment: Displacement of [3H]RTX from human TRPV1 receptor expressed in HEK293 cell membrane; assay type: cell membranes
[5] = target: T1, Transient receptor potential cation channel subfamily V member 1; experiment: Antagonist activity at human TRPV1 receptor assessed as inhibition of capsaicin-induced calcium flux at 1 uM by FLIPR; assay type: functional
Cytochrome P450 3A4 = Cytochrome P450 3A4 (Homo sapiens, UniProt P08684); experiment: Inhibition of recombinant CYP3A4; assay type: ADME
Cytochrome P450 2D6 = Cytochrome P450 2D6 (Homo sapiens, UniProt P10635); experiment: Inhibition of recombinant CYP2D6; assay type: ADME
[6] = Apparent permeability from apical to basolateral side of human Caco-2 cells; assay type: ADME, cell-based
Caco-2 = experiment: Ratio of permeability from basolateral to apical over apical to basolateral side of human Caco-2 cells

T1 sequence (Q8NER1 whole entry): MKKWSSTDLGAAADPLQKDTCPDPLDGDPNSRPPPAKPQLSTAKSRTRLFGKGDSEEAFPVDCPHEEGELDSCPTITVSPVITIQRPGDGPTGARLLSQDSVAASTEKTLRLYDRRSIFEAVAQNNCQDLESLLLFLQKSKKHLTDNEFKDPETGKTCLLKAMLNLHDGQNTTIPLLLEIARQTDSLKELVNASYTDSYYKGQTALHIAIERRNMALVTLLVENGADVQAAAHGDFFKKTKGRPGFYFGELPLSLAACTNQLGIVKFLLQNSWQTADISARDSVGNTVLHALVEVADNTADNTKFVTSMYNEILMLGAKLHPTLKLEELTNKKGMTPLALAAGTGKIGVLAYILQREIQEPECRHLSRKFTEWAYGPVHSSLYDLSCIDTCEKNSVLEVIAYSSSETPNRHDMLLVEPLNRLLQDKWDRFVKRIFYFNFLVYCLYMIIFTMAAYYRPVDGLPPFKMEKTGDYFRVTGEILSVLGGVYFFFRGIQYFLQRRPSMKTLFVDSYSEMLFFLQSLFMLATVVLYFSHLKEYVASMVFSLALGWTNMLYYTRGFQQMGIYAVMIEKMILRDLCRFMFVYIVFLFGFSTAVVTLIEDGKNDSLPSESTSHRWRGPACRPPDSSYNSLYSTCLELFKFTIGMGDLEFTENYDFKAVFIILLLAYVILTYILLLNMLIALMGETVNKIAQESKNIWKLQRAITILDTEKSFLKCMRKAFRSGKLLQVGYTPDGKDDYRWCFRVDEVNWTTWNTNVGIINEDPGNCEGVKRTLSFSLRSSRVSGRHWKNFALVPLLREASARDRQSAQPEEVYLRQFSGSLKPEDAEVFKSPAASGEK
Chain of Cytochrome P450 3A4 (P08684 whole entry): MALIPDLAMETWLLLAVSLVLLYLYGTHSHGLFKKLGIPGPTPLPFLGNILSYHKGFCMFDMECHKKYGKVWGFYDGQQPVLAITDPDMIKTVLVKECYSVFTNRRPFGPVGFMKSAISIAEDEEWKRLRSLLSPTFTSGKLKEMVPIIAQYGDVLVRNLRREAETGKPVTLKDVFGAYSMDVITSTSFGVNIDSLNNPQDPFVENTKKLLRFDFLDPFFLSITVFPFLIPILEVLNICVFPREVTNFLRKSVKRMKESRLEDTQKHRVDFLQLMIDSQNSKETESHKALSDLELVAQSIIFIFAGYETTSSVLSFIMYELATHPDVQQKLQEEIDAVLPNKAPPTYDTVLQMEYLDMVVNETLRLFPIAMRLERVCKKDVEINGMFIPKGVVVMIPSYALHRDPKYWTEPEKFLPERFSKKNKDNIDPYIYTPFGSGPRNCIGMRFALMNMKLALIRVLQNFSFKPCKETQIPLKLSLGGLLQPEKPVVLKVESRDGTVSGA
Chain of Cytochrome P450 2D6 (P10635 whole entry): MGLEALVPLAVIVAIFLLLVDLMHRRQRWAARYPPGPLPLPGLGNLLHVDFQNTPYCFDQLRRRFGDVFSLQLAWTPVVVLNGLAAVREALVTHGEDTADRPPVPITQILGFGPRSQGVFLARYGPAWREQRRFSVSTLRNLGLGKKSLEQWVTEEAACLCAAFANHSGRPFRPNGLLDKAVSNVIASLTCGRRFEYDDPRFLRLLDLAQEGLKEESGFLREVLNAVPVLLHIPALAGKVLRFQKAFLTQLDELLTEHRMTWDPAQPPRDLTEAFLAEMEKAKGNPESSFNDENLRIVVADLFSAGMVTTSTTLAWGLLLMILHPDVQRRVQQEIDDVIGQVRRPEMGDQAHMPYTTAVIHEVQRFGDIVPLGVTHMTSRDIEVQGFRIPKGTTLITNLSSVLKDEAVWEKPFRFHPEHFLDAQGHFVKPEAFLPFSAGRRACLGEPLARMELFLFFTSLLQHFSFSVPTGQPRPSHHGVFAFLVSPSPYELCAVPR

| Structure (SMILES) | half-life [2] | half-life [3] | Ki [4] | also measured |
| --- | --- | --- | --- | --- |
| O=C1COc2ccc(NC(=O)C3CCN(c4cccc(C(F)(F)F)c4)CC3)cc2N1 | 17.3 min | 2.8 min | – | IC50 [1]: 0.18 µM |
| Cc1c(Cl)cccc1N1CCC(C(=O)Nc2ccc3c(c2)NC(=O)CO3)CC1 | – | – | 0.1 µM | – |
| O=C1COc2ccc(NC(=O)C3CCN(c4cccc(F)c4Br)CC3)cc2N1 | 15.6 min | 7.2 min | 0.081 µM | – |
| O=C(Nc1ccc2cc[nH]c2c1)C1CCN(c2cccc(C(F)(F)F)c2)CC1 | – | – | – | IC50 [1]: > 9 µM |
| O=C(Nc1ccc2c(c1)NC(=O)C(C(=O)O)O2)C1CCN(c2cc(F)c(F)c(F)c2)CC1 (stereo not drawn) | – | – | – | Activity [1]: inactive |
| O=C1COc2cc(NC(=O)C3CCN(c4cc(F)c(F)c(F)c4)CC3)ccc2N1 | – | – | – | inhibition [5]: 55% |
| CC(=O)N1CCc2cc(NC(=O)C3CCN(c4cccc(C(F)(F)F)c4)CC3)ccc21 | – | – | – | IC50 [1]: > 9 µM |
| O=C1COc2cccc(NC(=O)C3CCN(c4cc(F)c(F)c(F)c4)CC3)c2N1 | – | – | – | inhibition [5]: 9% |
| CC(C)c1ccccc1N1CCC(C(=O)Nc2ccc3c(c2)NC(=O)CO3)CC1 | 11.4 min | 9 min | – | – |
| Cc1cccc(N2CCC(C(=O)Nc3ccc4c(c3)NC(=O)CO4)CC2)c1C | > 60 min | 6.5 min | 0.028 µM | – |
| CCOC(=O)C1Oc2ccc(NC(=O)C3CCN(c4cc(F)c(F)c(F)c4)CC3)cc2NC1=O (stereo not drawn) | – | – | – | Activity [1]: inactive |
| COC(=O)CC1Oc2ccc(NC(=O)C3CCN(c4cc(F)c(F)c(F)c4)CC3)cc2NC1=O (stereo not drawn) | – | – | – | IC50 [1]: 0.89 µM |
| O=C1COc2ccc(NC(=O)C3CCN(c4ccccc4C(F)(F)F)CC3)cc2N1 | – | – | 0.068 µM | – |
| O=C(O)CC1Oc2ccc(NC(=O)C3CCN(c4cc(F)c(F)c(F)c4)CC3)cc2NC1=O (stereo not drawn) | – | – | – | inhibition [5]: 5% |
| CC1(C(=O)O)Oc2ccc(NC(=O)C3CCN(c4cc(F)c(F)c(F)c4)CC3)cc2NC1=O (stereo not drawn) | – | – | – | Activity [1]: inactive |
| CN1C(=O)COc2ccc(NC(=O)C3CCN(c4cc(F)c(F)c(F)c4)CC3)cc21 | – | – | – | Activity [1]: inactive |
| O=C1COc2c(cccc2NC(=O)C2CCN(c3cc(F)c(F)c(F)c3)CC2)N1 | – | – | – | Activity [1]: inactive |
| O=C1COc2ccc(NC(=O)C3CCN(c4cccc(Cl)c4)CC3)cc2N1 | 27.7 min | 4.4 min | 0.097 µM | – |
| CC(C)(C)c1ccc(N2CCC(C(=O)Nc3ccc4c(c3)NC(=O)CO4)CC2)cc1 | – | – | 0.142 µM | – |

The next lines start with results.

| half-life [2] | half-life [3] | Ki [4] | Structure (SMILES) | also measured |
| --- | --- | --- | --- | --- |
| 81.7 min | 19.4 min | – | O=C1COc2ccc(NC(=O)C3CCN(c4cc(F)cc(F)c4)CC3)cc2N1 | – |
| 58.9 min | 63.8 min | 0.049 µM | O=C1COc2ccc(NC(=O)C3CCN(c4cc(F)c(F)c(F)c4)CC3)cc2N1 | IC50 [1]: 0.059 µM |
| 44.3 min | 15.5 min | – | O=C1COc2ccc(NC(=O)C3CCN(c4ccc(F)c(F)c4)CC3)cc2N1 | – |
| 55 min | 79 min | – | O=C(Nc1ccc2c(c1)NC(=O)C(CCO)O2)C1CCN(c2cc(F)c(F)c(F)c2)CC1 (stereo not drawn) | IC50 (Cytochrome P450 3A4): 3.7 µM; IC50 [1]: 0.005 µM; IC50 (Cytochrome P450 2D6): > 10 µM; Papp A→B [6]: 15 nm/s; Ratio (Caco-2): 10.6 |
